Experimental findings from the EternaBench riboswitch data are described below.

In data set [1] the test system is MS2 coat protein. Kind of data set: apparent Kd, MS2 coat protein; higher = weaker binding; RNA-MaP array; theophylline 2 mM where present. In short, it runs like this:
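The apparent Kd is reported as the median of filtered per-cluster binding-curve fits. To get these curves, designs transcribed by stalled E. coli RNA polymerase on Illumina sequencing-chip clusters were titrated with SNAP-549-labelled MS2 coat protein from 0.7 or 1.5 nM, doubling to 3 µM. Titrations were run without and then with constant ligand in 100 mM Tris-HCl pH 7.5, 80 mM KCl, 4 mM MgCl2, BSA, DTT, yeast tRNA and Tween-20, and green signal was normalised to red-channel RNA signal and control-cluster median Fmax.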

Data set [2] has as its system MS2 coat protein. Nature of the data set: apparent Kd, MS2 coat protein; higher = weaker binding; RNA-MaP array. An outline of the steps: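 Apparent Kd values come from the median of binding-curve fits to single clusters. To obtain them, designed RNAs transcribed on an Illumina sequencing chip from sequenced DNA templates were incubated at room temperature with fluorescently labeled MS2 coat protein at 1.5 nM to 3 μM, with or without input ligand, for 0.8–1.5 h at the lowest and 10–20 min at the highest concentrations. Designs measured on fewer than 10 clusters were excluded.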

Where [3] appears, read: designed as: OFF switch for theophylline, no ligand.
The mark [4] stands for this setting: ligand present: theophylline, designed as: OFF switch for theophylline.
The mark [5] stands for this setting: designed as: ON switch for theophylline, no ligand.
Setting [6] is: ligand present: theophylline, designed as: ON switch for theophylline.
[7] abbreviates: designed as: ON switch for flavin mononucleotide, no ligand.
Where [8] appears, read: ligand present: flavin mononucleotide, designed as: ON switch for flavin mononucleotide.
[9] abbreviates: designed as: OFF switch for flavin mononucleotide, no ligand.
[10] abbreviates: ligand present: flavin mononucleotide, designed as: OFF switch for flavin mononucleotide.

For orientation: apparent Kd means the concentration giving half-maximal binding under the conditions of the assay. With “CAUUAAGUAACUGAUACCAGUGUACUGACAUGAGGAUCACCCAUGUUGGGUUUUGUUGUACACCCUUGGCAGCAGAAUCUUAAUG”, the “apparent Kd” value in the data set with MS2 coat protein [1] (setting [3]) is 68.7 nM; with MS2 coat protein [1] (setting [4]), 95.5 nM.

For the sequence “CGAUCUUUCGAAAGAAGGAUCGAGUCUGAUACCAGAGACGAAAGUCUCCCUUGGCAGCAGUGCCAACAUGAGGAUCACCCAUGUU”, the results for the “apparent Kd” value with MS2 coat protein [1] (setting [5]) and with MS2 coat protein [1] (setting [6]) were 15.8 nM and 15.5 nM, respectively.

Take “AAUAACAUGAGGAUCACCCAUGUAAAAGAUACCAGAUGCAUGAUGAUCCCUUGGCAGCUUAAAACGCGAUUGGAAACAAUCGCGA”: the “apparent Kd” value in the data set with MS2 coat protein [1] (setting [5]) turned out to be 31.2 nM; in the data set on MS2 coat protein [1] (setting [6]), 126 nM.

As for “AUCAGUAGAACUGAUACCAGUCAAAGGCUUUGACCUCAUAACAUGAGGAUCACCCAUGUUGACCCUUGGCAGCAGUAGGCAAGGG”, the “apparent Kd” value with MS2 coat protein [1] (setting [3]) stood at 21.4 nM; with MS2 coat protein [1] (setting [4]) it was 35.1 nM.

As to “UAGGUGAUCUUCAACGGAAAACGUUGUGAUACCAGCCAACAAUACGGCCCUUGGCAGCACAUGAGGAUCACCCAUGUGUACACCG”, the entries for the “apparent Kd” value with MS2 coat protein [1] (setting [3]) and in the data set on MS2 coat protein [1] (setting [4]) were 29.4 nM and 193 nM, respectively.

With “UCGUGUGUUUCGGAUACCAGUGAAAUCGAUACAUGAGGAUCACCCAUGUGAGAGGAUGUACACCCUUGGCAGCUGUCUGUAUCUG”, the “apparent Kd” value in the data set on MS2 coat protein [1] (setting [5]) is 13.1 nM; with MS2 coat protein [1] (setting [6]), 13.7 nM.

Consider “AGAAUAACACAUGAGGAUCACCCAUGUGAUACCAGCUAGGAAACUAGCCCUUGGCAGCACAUAAGGUGAUCCAGCUGCCAAGAAU”, for which the “apparent Kd” value came to 137 nM with MS2 coat protein [1] (setting [3]) and 74.9 nM with MS2 coat protein [1] (setting [4]).

“ACAUGAGGAUCACCCAUGUUCCUCGCCGAUACCAGUGAAGAAGUACGCCCUUGGCAGCGGAAAGAGUAUUUUGGAGAUGAGGUAC”: the “apparent Kd” value with MS2 coat protein [1] (setting [3]) stood at 80 nM; in the data set with MS2 coat protein [1] (setting [4]) it was 88.8 nM.

Consider “UUAAUGGAGCUUUAAUUUACGAUUUCUGAUACCAGUGUUUCAUUUCACCCUUGGCAGCAGUGACAUGAGGAUCACCCAUGUAAUA”, for which the “apparent Kd” value in the data set on MS2 coat protein [1] (setting [5]) was 25.4 nM; in the data set with MS2 coat protein [1] (setting [6]), 23.5 nM.

In the case of “UGUACAUGAGGAUCACCCAUGUUACAUGAUACCAGACAUGAGAGUGUCCCUUGGCAGCAUGGAGCUGAUACGGCGGGAAGCCGGA”, the “apparent Kd” value stood at 26.8 nM in the data set on MS2 coat protein [1] (setting [5]) and 32.6 nM in the data set on MS2 coat protein [1] (setting [6]).

With “ACGAUGCGACAUGAGGAUCACCCAUGUGAUACCAGCCUGGAAACAGGCCCUUGGCAGCACAAAUACUCCAGAAACGCAUCGAAUA”, the “apparent Kd” value in the data set on MS2 coat protein [1] (setting [3]) is 267 nM; in the data set on MS2 coat protein [1] (setting [4]), 439 nM.

As for “UAUAUAUAUAUUGAUACCAGCAGAGAAAACAUAUAUCCUAACAUGAGGAUCACCCAUGUAUGCCCUUGGCAGCGAUAUAUAUAUA”, the “apparent Kd” value with MS2 coat protein [1] (setting [3]) came to 26 nM; with MS2 coat protein [1] (setting [4]), 32.3 nM.

“AUCGUACCUGAUGAUACCAGCAUGUGAUCGUAACAUGAGGAUCACCCAUGUGAUCAGUGAUGCCCUUGGCAGCAUGAUCGGUACA”: the “apparent Kd” value in the data set with MS2 coat protein [1] (setting [5]) is 35.4 nM; in the data set on MS2 coat protein [1] (setting [6]) it was 14.7 nM.

For “CUCUGAGUGAGUAAUCACUCAGAGGCGGAUACCAGCGAGGUCCAUCGCCCUUGGCAGCCGAACAUGAGGAUCACCCAUGUCGGUA”, the “apparent Kd” value in the data set with MS2 coat protein [1] (setting [5]) amounted to 10.7 nM; in the data set with MS2 coat protein [1] (setting [6]), 14.6 nM.

For “AGACAUGUAAGAUAAAUGACUUAUACAGAUACCAGACUAGUCAAUGUCCCUUGGCAGCUGCAUAACAUGAGGAUCACCCAUGUAA”, the entries for the “apparent Kd” value with MS2 coat protein [1] (setting [3]) and with MS2 coat protein [1] (setting [4]) were 26.7 nM and 32.7 nM, respectively.

In the case of “UGUUUGGUGCGCGAGUGUUGGAUAAUUGAUACCAGUGUAGAUGUGCGCCCUUGGCAGCGAAUCCUAACAUGAGGAUCACCCAUGU”, the “apparent Kd” value in the data set with MS2 coat protein [1] (setting [5]) is 43.8 nM; in the data set on MS2 coat protein [1] (setting [6]), 57.1 nM.

As for “UGCUUAAGACAGAAGGGCGUUCCGGAUGGUACCGCAGGAUAUGUCAACAUGAGGAUCACCCAUGUUACUAGCUAUGUUUCAAUU”, the “apparent Kd” value was found to be 9.97 nM with MS2 coat protein [2] (setting [7]) and 6.09 nM in the data set on MS2 coat protein [2] (setting [8]).

On to “UCUGGUAUGACGGCCGCCACUAGAUCGUGAGAAGCCUGCAUACAUGAGGAUCACCCAUGUCUCACUAGGACCGGGUCAUUCCAAU”, for which the “apparent Kd” value is 66.1 nM with MS2 coat protein [2] (designed as: ON switch for tryptophan, no ligand) and 22.3 nM in the data set with MS2 coat protein [2] (ligand present: tryptophan, designed as: ON switch for tryptophan).

Turning to “UCGUUGGCACAGAAGGGACUCUCGAAGCAUGUGUCAGGAUAUGUGCGCUACAUGAGGAUCACCCAUGUCAAGACCUGGUUAGCA”, the “apparent Kd” value worked out at 29.4 nM in the data set on MS2 coat protein [2] (setting [9]) and 18.8 nM in the data set on MS2 coat protein [2] (setting [10]).

Take “GGUAUGUCAGGAUAUUAAUGGUCAGUAACGGAACAGAGGAGUAAGAAGGGACAUGAGGAUCACCCAUGUAUUCG”: the “apparent Kd” value came out at 17.1 nM in the data set on MS2 coat protein [2] (setting [9]) and 16.4 nM in the data set with MS2 coat protein [2] (setting [10]).

“AGAAAGAAUCAGAAGGCAGAGAUGUCUAUCUACUGAGGAUAUGAAUGACAUGAGGAUCACCCAUGUUGUCAGGCCAGGCCCAAC”: the “apparent Kd” value with MS2 coat protein [2] (setting [7]) was found to be 7.78 nM; in the data set with MS2 coat protein [2] (setting [8]) it was 9.75 nM.

Turning to “AAAGAACAUGAGGAUCACCCAUGUCAGGAUAUACAAAGACGUAGCAAAGCGGACUCAAGAAGAAGGGACAAGGA”, the “apparent Kd” value in the data set with MS2 coat protein [2] (setting [9]) is 12.8 nM; in the data set with MS2 coat protein [2] (setting [10]), 10.1 nM.
